The text below walks through data of ChEMBL document CHEMBL1138839, “Antitumor Agents. 239. Isolation, structure elucidation, total synthesis, and anti-breast cancer activity of neo-tanshinlactone from Salvia miltiorrhiza” (2004).

Experiment [1] relates to MDA-MB-231. Nature of the experiment: Percent inhibition of cell growth in human breast cancer MDA-MB-231 cell line. Format: functional.
The subject of experiment [2] is KB. Nature of the experiment: Percent inhibition of cell growth in vincristine-resistant human nasopharyngeal carcinoma KB cell line. Format: functional.
Experiment [3] concerns A549. Briefly: Percent inhibition of cell growth in human lung cancer A549 cell line. Format: functional.
The test system of experiment [4] is A-431. Briefly: Percent inhibition of human skin cancer A431 cell proliferation. Format: functional.
In experiment [5] the test system is SW-620. Nature of the experiment: Percent inhibition of cell growth in human colon cancer SW620 cell line. Format: functional.
Experiment [6] deals with MCF7. Nature of the experiment: Percent inhibition of cell growth in human breast cancer MCF-7 cell line. Format: functional.
Experiment [7] has as its system KB. Nature of the experiment: Percent inhibition of cell growth in human nasopharyngeal carcinoma KB cell line. Format: functional.
Experiment [8] relates to A-431. Briefly: Effective concentration required for 50% reduction in cell growth of human skin cancer A431 cell line. The conditions noted are these: read-out: ED50 (the source's name). Format: functional. In short, it runs like this:
(§1)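 Freshly trypsinized cells in RPMI-1640 (25 mM HEPES, 0.25% sodium bicarbonate, 10% FBS, 100 μg/mL kanamycin) were seeded at 1500-7500 cells/well and dosed from DMSO-diluted stock. After 3 days they were fixed with cold 50% TCA, stained with 0.4% SRB, and read at 562 nm after dye solubilization. ED50 (50% growth reduction) is the mean of ≥3 independent determinations.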

Experiment [9] relates to A549. Nature of the experiment: Dose required for reduction in human lung cancer A549 cell proliferation. Format: functional. Conditions: read-out: ED50 (the source's name). In short, it runs like this: as §1
In experiment [10] the test system is SW-620. Nature of the experiment: Dose required for reduction in cell growth of human colon cancer SW620 cell line. Format: functional. Conditions: read-out: ED50 (the source's name).
The test system of experiment [11] is MCF7. Nature of the experiment: Dose required for reduction in cell growth of human breast cancer MCF-7 cell line. Format: functional. Conditions: read-out: ED50 (the source's name). Put shortly: as §1
The test system of experiment [12] is MDA-MB-231. Briefly: cells. Conditions: Homo sapiens, MDA-MB-231, read-out: ED50. Format: functional.
The test system of experiment [13] is LNCaP. Nature of the experiment: Dose required for reduction in cell growth of human AR-dependent prostate cancer LN-CaP cell line. Format: functional. The conditions noted are these: read-out: ED50 (the source's name).
Another experiment concerns PC-3. Briefly: Dose required for reduction in cell growth of human prostate cancer PC-3 cell line. Format: functional. The conditions noted are these: read-out: ED50 (the source's name).
In experiment [14] the test system is MDA-MB-231. Briefly: Dose required for reduction in cell growth of human breast cancer MDA-MB-231 cell line. Format: functional. Conditions: read-out: ED50 (the source's name). Put shortly: as §1
The subject of experiment [15] is MCF7. Briefly: Dose required for reduction in cell growth of estrogen positive human breast cancer MCF-7 cell line (ER+). Format: functional. Conditions: read-out: ED50 (the source's name).
In another experiment the test system is SK-BR-3. Briefly: Dose required for reduction in cell growth of estrogen negative human breast cancer SK-BR-3 cell line(ER-). Format: functional. The conditions noted are these: read-out: ED50 (the source's name).
A short description of the next experiment: cells. Format: functional. The conditions noted are these: Homo sapiens; read-out: ED50 (the source's name).
In a further experiment the test system is ZR-75-1. Nature of the experiment: Dose required for reduction in cell growth of estrogen positive human breast cancer ZR-75-1 cell line (ER+). Format: functional. The conditions noted are these: read-out: ED50 (the source's name).
Experiment [16] deals with KB. Nature of the experiment: Dose required for reduction in cell growth of vincristine-resistant human nasopharyngeal carcinoma KB cell line. Conditions: read-out: ED50 (the source's name). Format: functional.
Experiment [17] has as its system KB. Nature of the experiment: Dose required for reduction in cell growth of human nasopharyngeal carcinoma KB cell line. Conditions: read-out: ED50 (the source's name). Format: functional.
For experiment [18], the system named is LNCaP. Briefly: Percent inhibition of cell growth in human AR-dependent prostate cancer LN-CaP cell line; value ranges from 28-36. Format: functional.
In experiment [19] the test system is A-431. Nature of the experiment: Effective dose for reduction in cell growth of human skin cancer A431 cell line. Conditions: A-431, read-out: ED50.

In brackets after ≈: the same amount, converted by molar mass.

With `Cc1cccc2c1ccc1c3occ(C)c3c(=O)oc21`, the Inhibition came to 17% with MDA-MB-231 [1]; 9% in the experiment on KB [2]; 10% with A549 [3]; 35% in the experiment with A-431 [4]; 22% in the experiment with SW-620 [5]; 57% with MCF7 [6]. Further, the results for the Inhibition in the experiment on KB [7] and with LNCaP [18] were 18% and 36%, respectively. The EC50 is > 10 µg/mL in the experiment with A-431 [8]; > 20 µg/mL with A549 [9]; > 10 µg/mL in the experiment with SW-620 [10]; < 2.5 µg/mL in the experiment with MCF7 [11]; > 10 µg/mL with MDA-MB-231 [12]; > 10 µg/mL in the experiment with LNCaP [13]. The EC50 with PC-3 is 10 µg/mL (≈ 37.8 µM); in the experiment with MDA-MB-231 [14], > 20 µg/mL; in the experiment with MCF7 [15], 0.6 µg/mL (≈ 2.27 µM); in the experiment on SK-BR-3, 0.2 µg/mL (≈ 0.757 µM); in the experiment “cells”, 16 µg/mL (≈ 60.5 µM); with ZR-75-1, 0.3 µg/mL (≈ 1.14 µM). Besides, the EC50 with KB [16] and with KB [17] was > 10 µg/mL each time.

For `C[C@H]1COC2=C1C(=O)C(=O)c1c2ccc2c1CCCC2(C)C` [CRYPTOTANSHINONE], the results for the EC50 in the experiment on MCF7 [11] and in the experiment with MDA-MB-231 [14] were 0.41 µg/mL (≈ 1.38 µM) and 0.16 µg/mL (≈ 0.54 µM), respectively.

Consider `CC/C(=C(\c1ccccc1)c1ccc(OCCN(C)C)cc1)c1ccccc1.O=C(O)CC(O)(CC(=O)O)C(=O)O` [TAMOXIFEN CITRATE], for which the EC50 in the experiment with A-431 [19] was 7 µg/mL; in the experiment on SW-620 [10], 4 µg/mL; in the experiment on MDA-MB-231 [12], > 8 µg/mL; with LNCaP [13], 6 µg/mL; with PC-3 it was 10 µg/mL; in the experiment on MCF7 [15] it was 5 µg/mL. In addition, the EC50 in the experiment with SK-BR-3 was 5 µg/mL; in “cells”, 9 µg/mL; with ZR-75-1, 5 µg/mL; in the experiment on KB [16], 9 µg/mL; in the experiment on KB [17], 9 µg/mL.

In the case of `Cc1coc2c1C(=O)C(=O)c1c-2ccc2c1CCCC2(C)C` [TANSHINONE IIA], the EC50 in the experiment on MCF7 [11] came out at 0.38 µg/mL (≈ 1.29 µM); in the experiment with MDA-MB-231 [14] it was 0.7 µg/mL (≈ 2.38 µM).

Take `Cc1coc2c1C(=O)C(=O)c1c-2ccc2c(C)cccc12` [TANSHINONE I]: the figures for the EC50 in the experiment on MCF7 [11] and in the experiment on MDA-MB-231 [14] were 0.82 µg/mL (≈ 2.97 µM) and 0.75 µg/mL (≈ 2.71 µM), respectively.

A word on the Inhibition: it is the drop in the measured response relative to a control, in per cent. Read a high Inhibition as a response far below the control.
